Source: PubChem BioAssay
hERG rescue – compounds protecting human hERG from proarrhythmic drug block; AID 1511; 310,000 compounds, 0.51% hits; activation (rescue from dofetilide block), less the hit threshold, % at 10 µM; CHO-hERG, FluxOR thallium flux, dofetilide IC70 present;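 active means activation above the mean of controls blocked by dofetilide plus 5 SD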;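 further: thallium influx through hERG after potassium depolarization seen as dye fluorescence rise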
KCNK9 block – human KCNK9 channel inhibition; Q9NPC2; AID 488922; B-score at 10 µM; 310,000 compounds, 1.2% hits; HEK293 KCNK9, FluxOR thallium flux fluorescence; active compounds read low;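 active means ratio B-score over 3 SD below the library mean, with starting fluorescence within 5 SD of its mean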;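 further: negative B-score means less thallium flux so channel inhibition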
KCNQ1 pot – potentiates or activates the human KCNQ1 potassium channel; P51787; CHO-K1 KCNQ1, thallium flux FluxOR fluorescence; active compounds read high; B-score at 10 µM; 310,000 compounds, 0.35% hits; AID 2648;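 active means fluorescence ratio B-score, a plate-corrected score, at least three library SD, with initial intensity B-score within 5 SD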
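Medium – assay buffer, equal DMSO in all wells · Material – CHO-K1 cell line with stable KCNQ1 potassium channel expression · Signal – kinetic FluxOR thallium fluorescence, 10-s 1-Hz baseline, 110-s post-stimulus read · Compound – single concentration per compound, DMSO matched to controls · Schedule – 37 °C overnight plating, 90-min dark dye load, 20-min compound pretreatment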
KCNQ1 block – blocks the human KCNQ1 potassium channel; CHO-K1 KCNQ1, FluxOR thallium flux fluorescence; active compounds read high; B-score at 10 µM; 310,000 compounds, 1.3% hits; P51787;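 active means compounds whose thallium flux B-score, printed positive for inhibition, exceeds three library SD while starting fluorescence stays within three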;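 further: channel opened by potassium depolarization with thallium stimulus after 20 min compound exposure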
KCNK3 inh – human KCNK3 channel inhibition, primary screen; 340,000 compounds, 0.84% hits; B-score at 10 µM; CHO-KCNK3 thallium flux, FluxOR fluorescence; active compounds read low; AID 602410;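 active means B-score under library mean minus 4 SD, starting fluorescence ratio at most library mean plus 5 SD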;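 further: more negative B-score means stronger inhibition of thallium flux through KCNK3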
Target sequence (O14649 whole entry, looked up): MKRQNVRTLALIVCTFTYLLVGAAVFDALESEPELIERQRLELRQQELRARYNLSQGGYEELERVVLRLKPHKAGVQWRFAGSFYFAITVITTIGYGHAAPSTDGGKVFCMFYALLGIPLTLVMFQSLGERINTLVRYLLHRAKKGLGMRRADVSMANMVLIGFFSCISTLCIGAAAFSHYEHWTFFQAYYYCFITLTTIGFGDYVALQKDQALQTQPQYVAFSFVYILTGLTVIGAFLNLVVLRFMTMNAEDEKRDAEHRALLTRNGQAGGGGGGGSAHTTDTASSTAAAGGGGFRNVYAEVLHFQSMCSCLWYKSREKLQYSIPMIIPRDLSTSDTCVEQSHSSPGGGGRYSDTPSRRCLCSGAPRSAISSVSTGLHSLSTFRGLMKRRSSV
Kir21 inh – blocks the mouse Kir2.1 inward-rectifier potassium channel. P35561. HEK293-Kir2.1, FluxOR thallium flux fluorescence; active compounds read low. B-score at 10 µM. 310,000 compounds, 0.85% hits. AID 1672;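 active means fluorescence ratio B-score at or below minus 3 SD of library scores, with starting-brightness B-score within 2 SD, cut at about -4.2 in these data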;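 further: channel flux triggered by added potassium and thallium sulfate stimulus; B-score of peak minus minimum fluorescence over baseline after thallium stimulus; more negative B-score means stronger Kir2.1 block with less thallium influx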
Of the large screens only hits and unclear results are named; the others gave an inactive call; ! = not confirmed by another sample. Rows were chosen to be rich in hits. Some 3.7% of all compounds tested hit in one or more screens of this group.

COc1ccc(OC)c(Nc2c3ccccc3nc3ccccc23)c1	Kir21 inh -4.6
S=C1NCCc2ccc(Cl)cc2C1c1ccccc1 (stereo unspecified)	KCNK3 inh -10 (no result: hERG rescue, KCNK9 block, KCNQ1 pot, KCNQ1 block, Kir21 inh)
O=C(NCCCl)Nc1ccc(Cl)c([N+](=O)[O-])c1	KCNQ1 block 10
CCn1c(SCC(=O)OCc2ccccc2)nnc1-c1ccco1	Kir21 inh -5.87
Cc1ccc(NC(=O)CSCC(=O)Nc2ccccc2N2CCCC2)cc1	Kir21 inh -6.7
CC(Oc1ccccc1)C(=O)N1CCCc2ccccc21 (stereo unspecified)	Kir21 inh -5.5
Cc1cc(Cl)ccc1NC(=S)NCCC(c1ccccc1)c1ccccc1	KCNQ1 block 11
O=C(Cc1cc(=O)[nH][nH]1)N/N=C/c1c(Cl)cccc1Cl	Kir21 inh -4.3!
CC(C)CC(=O)NC(NC(=S)Nc1sc2c(c1C#N)CCCC2)C(Cl)(Cl)Cl (stereo unspecified)	KCNK9 block -7.42
CN(C)S(=O)(=O)c1cccc(NC(=O)COC(=O)/C=C/c2ccc([N+](=O)[O-])cc2)c1	hERG rescue 8.1
CC1CCCN(S(=O)(=O)c2ccc(S(=O)(=O)N3CCCC3)cc2)C1 (stereo unspecified)	none
O=C(NC(=S)Nc1ccccc1Cl)c1csnn1	hERG rescue 60
O=C(Nc1ccnn1C1CCN(C(=O)c2cccc(Cl)c2)CC1)C1CCOC1 (stereo unspecified)	none
COc1ccc(OC)c(Cc2nnc(CCC(=O)N3CCN(C4CCCC4)CC3)o2)c1	none
CCC1CCCCN1S(=O)(=O)c1ccc(NC(=O)c2snnc2C)cc1 (stereo unspecified)	none
CCOC(=O)Cc1csc2nc(-c3ccccc3)nn12	none
O=C(OCC(O)CO)c1ccccc1Nc1ccnc2cc(Cl)ccc12 (stereo unspecified)	none (no result: hERG rescue, KCNK9 block, KCNQ1 pot, KCNQ1 block, Kir21 inh)
CCOC(=O)c1c(C)[nH]c(N=Nc2ccc(C)cc2C)c1C	none
COc1ccc(CCNC(=O)c2cccc(C(=O)NCCc3ccc(OC)cc3)n2)cc1	none
O=C(Nc1nc2ccc(SC(F)F)cc2s1)c1ccc(NS(=O)(=O)c2ccc(F)c(F)c2)cc1	KCNK9 block -6.77
Cc1ccc(-c2cc(-c3ccc(Cl)cc3)c(C#N)c(N)n2)o1	Kir21 inh -4.5
Cc1ccc(CCC2C3=C(CCCC3=O)OC3=C2C(=O)CCC3)cc1	none
CCCSc1nsc(NC(=O)CC)n1	none
COc1ccccc1S(=O)(=O)Nc1cccc(S(=O)(=O)N2CCCC2)c1	none (no result: hERG rescue, KCNK9 block, KCNQ1 pot, KCNQ1 block, Kir21 inh)
CSCC(C)N1CCC(N2CCC(C(=O)NCc3ccccn3)CC2)CC1 (stereo unspecified)	none
Cc1cc(C)nc(SCC(=O)Nc2nc(-c3ccccc3)c(-c3ccccc3)o2)n1	none
COc1ccc(OCc2cc(C(=O)N(C)CC3CCCCO3)no2)c(Cl)c1 (stereo unspecified)	none
CCOc1ccc(S(=O)(=O)Nc2ccc(C(=O)NCC(C)(C)N3CCOCC3)cc2)cc1	none
O=C(O/N=C1\CCS(=O)(=O)c2sccc21)C1CC1	hERG rescue 5.0
COc1cccc(CN(C)Cc2cc(=O)oc3cc(O)c(Cl)cc23)c1	none
NNC(=O)CNc1ccccc1Cl	hERG rescue 5.6
CC(Nc1ncnc2ccccc12)c1ccccc1 (stereo unspecified)	KCNQ1 block 6
CC(=O)/C=C\c1cn(-c2ncc(C(F)(F)F)cc2Cl)c2ccccc12	KCNQ1 block 6
Cc1cccc(N2CCN(C(=O)c3ccc4nccnc4c3)CC2C)c1 (stereo unspecified)	KCNK3 inh -9.5 (no result: hERG rescue, KCNK9 block, KCNQ1 pot, KCNQ1 block, Kir21 inh)
c1ccc(Sc2ncnc3ccccc23)cc1	none
Oc1c(Cl)cc(Cl)cc1C=Nc1ccc2c(c1)OCCO2	KCNQ1 pot 8
CCOCCCNC(=S)N1CCCN(c2nc3c(C)c(C)ccc3cc2C#N)CC1	none
COc1cc(Cl)c(C)cc1NC(=O)CC1CCCC1	none
CCCCn1nc(C(=O)Nc2ccc3c(c2)OCO3)c2ccccc2c1=O	KCNK3 inh -10 (no result: hERG rescue, KCNK9 block, KCNQ1 pot, KCNQ1 block, Kir21 inh)
CC(C)S(=O)(=O)C1=NSC2=NC(=O)/C(=C\c3ccc(-c4ccccc4)o3)C(=N)N21	KCNQ1 block 8
Cc1ccc(OC(C)C(=O)N2CCc3ccccc32)cc1 (stereo unspecified)	none
CC1(C)CC(=O)c2c(nn(-c3ccccc3)c2-c2ccncc2)C1	hERG rescue 7.1
Cc1ccc(C(=O)c2coc3ccc(O)c(CN4CCN(C)CC4)c23)cc1	Kir21 inh -4.64
Nc1ccc(C(=O)N/N=C/c2cccc(Oc3ccccc3)c2)cc1	Kir21 inh -11
COC(=O)c1c(NC(=O)Cn2nc(C(F)F)cc2C(F)F)sc(C)c1C	none
Cc1cccc(CN2CCc3c([nH]c4ccccc34)C2)c1	Kir21 inh -5.87
C=C(C)CSc1cc(C)c(C#N)c2nc3ccccc3n12	KCNQ1 block 6
COc1cccc(N(CC(=O)NCCSCc2ccc(Cl)cc2)S(C)(=O)=O)c1	none
Cc1csc(CN(C)C(=O)CC2C(=O)NCCN2Cc2ccc(F)cc2Cl)n1 (stereo unspecified)	none
CC(C)OC(=O)CN1C(=O)S/C(=C/c2ccc(N3CCCCC3)o2)C1=O	KCNK9 block -7.83
O=c1c2ccccc2n(CC(O)CN2CCCCC2)c2ccccc12 (stereo unspecified)	KCNK9 block -8.07
O=C(N/N=C/c1ccc(N2CCOCC2)cc1)c1ccncc1	none (no result: hERG rescue, KCNK9 block, KCNQ1 pot, KCNQ1 block, Kir21 inh)
COc1ccc(CNC(=O)COc2ccc(S(=O)(=O)N3CCOCC3)cc2C)cc1	none
O=C(Nc1ccc(-c2n[nH]c(=S)o2)cc1)c1ccccc1Cl	none
OC(CN1CCCCC1)Cn1c2ccccc2c2ccccc21 (stereo unspecified)	none
CC(C)(O)C(=O)NNC(=S)Nc1cccc(C(F)(F)F)c1	KCNQ1 block 7
C#CCNC(=O)C1=C[C@H](c2ccc(Br)cc2)C[C@H](OCc2ccc(CO)cc2)O1	Kir21 inh -4.75
C/C(CC(=O)Nc1ccccc1-c1ccccc1)=N\NC(=O)COc1ccc(C)cc1Br	KCNQ1 block 6
Cc1ccccc1NC(=O)COC(=O)c1c(-c2ccccc2)noc1C	none (no result: hERG rescue, KCNK9 block, KCNQ1 pot, KCNQ1 block, Kir21 inh)
O=C(c1cccc(S(=O)(=O)N2CCN(c3ccc(F)cc3)CC2)c1)N1CCN(c2ccccc2O)CC1	none (no result: hERG rescue, KCNK9 block, KCNQ1 pot, KCNQ1 block, Kir21 inh)
CCC[C@H](CN[C@@H](CNC)[C@H](C)CC)NCCc1cc(C(F)(F)F)cc(C(F)(F)F)c1	Kir21 inh -4.24
COc1ccc(C[C@H]2CN3C(=NC[C@@H]3Cc3ccccc3)N2C[C@H](C)NC(=O)CCC2CCCCC2)cc1	Kir21 inh -7.3 (no result: KCNK3 inh)
COc1ccc(CCNCC(O)Cn2c3ccccc3c3ccccc32)cc1OC (stereo unspecified)	Kir21 inh -10
CCCCCCN1C=C/C(=C\C=C(C#N)C#N)c2ccccc21	KCNK9 block -7.2
COC(C[C@H]1O[C@H]1[C@@H](O)[C@H](C)OCc1ccccc1)OC	none
CN(C)c1ccc(NC(=O)c2ccc(N3CCOCC3)nc2)cc1	none
